Compound activity (PubChem)
This is a sample that favours compounds with a hit; in the whole collection about 3% have one here.
S1P1 ag pot = agonists and agonism potentiators of human S1P1 receptor | AID 449 | actives 0.57% (n = 56,000) | S1P1 CRE-bla cells, forskolin, beta-lactamase FRET, potentiator mode; S1P1 agonist co-added at EC20, 2 nM; 100% = saturating reference agonist, 0% = basal | activation, % at 9.5 µM | P21453;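 active = activation above a cutoff set at the mean activation of all tested compounds plus 3 SD, cut at about 54% in these data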;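 also: forskolin at 4 µM as EC80 and the EC20 agonist is SEW2871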
HTR1E agonist = activates the human 5-HT1E serotonin receptor; actives 0.69% (n = 65,000); AID 574; CHO 5-HT1E Ga15 NFAT-bla reporter, FRET; 0% DMSO wells, 100% control agonist wells; P28566; activation, % at 6 µM;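 active = activation above a set limit, the screen-wide mean activation plus 3 SD, cut at about 8.5% in these data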
Target sequence (P28566 whole entry, looked up): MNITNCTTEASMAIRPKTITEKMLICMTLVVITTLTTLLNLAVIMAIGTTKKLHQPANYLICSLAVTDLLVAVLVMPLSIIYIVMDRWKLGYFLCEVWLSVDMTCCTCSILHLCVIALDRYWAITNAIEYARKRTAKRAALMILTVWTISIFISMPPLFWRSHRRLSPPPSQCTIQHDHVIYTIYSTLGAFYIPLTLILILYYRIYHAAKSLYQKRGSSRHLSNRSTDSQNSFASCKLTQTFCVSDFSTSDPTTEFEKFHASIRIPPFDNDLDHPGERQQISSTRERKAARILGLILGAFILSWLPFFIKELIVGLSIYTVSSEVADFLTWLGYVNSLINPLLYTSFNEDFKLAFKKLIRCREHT
S1P3 agonist = agonists of human S1P3 receptor; S1P3 NFAT-BLA reporter cells, agonism, FRET ratio; relative to 1 µM S1P, basal subtracted; activation, % at 4.5 µM; actives 0.1% (n = 60,000);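 active = activation above the screen-wide mean plus 3 SD, cut at about 4.5% in these data, passing the limit was not always enough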
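material = human S1P3 NFAT-BLA reporter CHO cells | schedule = 4 h compound at 37 °C, 2 h substrate at RT | measured by = fluorescent BLA substrate, ex 405 nm, em 460/535 nm ratio | controls = 1 µM S1P reference | replication = primary once, confirmation triplicate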
5HT1E antag = 5-HT1E (human) receptor antagonism. P28566. CHO 5-HT1E Ga15 NFAT-bla reporter, FRET, antagonist. inhibition, % at 6 µM. actives 0.99% (n = 65,000). AID 571;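 active = inhibition above a set limit, the mean inhibition across every tested compound plus 3 SD, cut at about 29% in these data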;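 also: signal is the 460 over 535 nm emission ratio of beta-lactamase substrate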
5-HT1A blocker = 5-HT1a (human) receptor antagonism; CHO 5-HT1a Ga15 NFAT-bla reporter, antagonist mode; inhibition, % at 10 µM; actives 0.68% (n = 62,000);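 active = inhibition above the mean of all tested compounds plus 3 SD, cut at about 43% in these data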;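 also: receptor stimulated by 5-CT agonist at 100 nM near EC80; beta-lactamase reporter measured by ratiometric fluorescence of a cleavable substrate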
5HT1a ag = activates the human 5-HT1a serotonin receptor; activation, % at 10 µM; CHO 5-HT1a Ga15 NFAT-bla reporter, FRET ratio; 0% basal, 100% maximal reference agonist; AID 567; P08908; actives 0.56% (n = 65,000);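 active = activation above the screen-wide mean activation plus 3 SD, cut at about 19% in these data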
Each line names hits and unclear results; the compound was inactive in the other large screens.

CCn1c(=O)cc(SCC(=O)N2CCN(C(=O)c3ccco3)CC2)c2ccccc21	none (no result: S1P1 ag pot, S1P3 agonist)
S=C(Nc1ccccn1)c1ccccn1	5HT1E antag 33.1
CC(C)c1ccccc1N=C1SCCN1C1CCS(=O)(=O)C1 (centres undefined)	none
Cc1cc(NC(=O)Cn2cnc3sc(C)c(-c4ccccc4)c3c2=O)no1	none
Cc1cc(C2=CC(C)(c3cc(C)oc3C)Nc3nc(C(F)(F)F)nn32)c(C)o1 (centres undefined)	5-HT1A blocker 60
Cc1ccc2nc3c(cc(C(=O)NCc4ccccc4)c(=N)n3CCCn3ccnc3)c(=O)n2c1	none
O=C1CSC(c2ccccc2F)N1c1cc(Cl)ccc1O (centres undefined)	5HT1E antag 30
CCCn1c(C)cc(C(=O)COc2ncnc3sccc23)c1C	none
Cc1ccc(Nc2nc(N)nc(CN3CCN(C)CC3)n2)cc1C	none
CCOC(=O)c1c(NC(=O)c2nn(CC)cc2Br)c(C#N)cn1-c1ccccc1	5HT1E antag 40
Cc1cccc(N2CCN(CC(=O)NCC3CCCCC3)CC2)c1C	5HT1a ag 41.0
COc1ccc2c(c1)C1(Nc3ccccc3C(=O)N1c1ccccc1)C(=O)N2 (centres undefined)	none
COc1ccc(-c2nc(CS(=O)CC(=O)N3CCCC3)c(C)o2)cc1 (centres undefined)	5HT1a ag 100.9
O=C(Nc1ccc(Cl)c(Cl)c1)Nc1cc(C(=O)N2CCOCC2)ccc1N1CCCCC1	none
CCOc1ccc(Nc2cc(C)nc(-n3nc(C)cc3C)n2)cc1	5HT1E antag 79.6, 5-HT1A blocker 52.3
COc1ccccc1N1CCN(CCOc2c(OC)cccc2OC)CC1	HTR1E agonist 30.3 (no result: 5-HT1A blocker)
Cc1cc(C)cc(-c2nc(-c3ccncc3)no2)c1	S1P1 ag pot 105
COc1ccccc1N1CCN(c2nc(C)nc3c2oc2ccccc23)CC1	5HT1E antag 58.4, 5-HT1A blocker 66.7
COc1ccccc1-c1cc(C(F)(F)F)nc(S(=O)(=O)CCCC(=O)N2CCCCC2C)n1 (centres undefined)	5-HT1A blocker 63.7
CCOC(=O)c1[nH]c(C)c(/C=N/O)c1C	HTR1E agonist 9.8
CC(C)COC(=O)NCCOC(=O)Nc1cccc(Cl)c1	S1P1 ag pot 70.1
CCCn1c(Nc2nc3ccccc3n2C)nc2ccccc21	5HT1E antag 54.1, 5-HT1A blocker 59.1
CCCCN(C)CCNC(=O)Cn1ncc2c(=O)oc3ccc(C)cc3c21	HTR1E agonist 10
C=CCNC(=O)COc1ccc(S(=O)(=O)NC2CCCCC2)cc1	none
Fc1ccc2[nH]c3c(N4CCN(c5ccccc5)CC4)ncnc3c2c1	S1P1 ag pot 106 (no result: 5-HT1A blocker)
COc1cc2c(cc1OC)CN(C(=O)COc1ccc(C#N)cc1)CC2	none
COc1ccccc1C(c1nnnn1Cc1ccccc1)N1CCN(c2nc3ccccc3s2)CC1 (centres undefined)	5-HT1A blocker 44.4
COC(=O)c1ccccc1NC(=O)CSc1nc2ccccc2c(=O)[nH]1	none (no result: S1P1 ag pot)
Cc1ccc(-c2nn3c(C)nnc3s2)cc1NCc1c(F)cccc1Cl	5-HT1A blocker 45 (no result: S1P1 ag pot)
CC(C)(C)N1C(=O)Cc2c1nc(N)c1c(N)nc(N3CCCCC3CO)c(C#N)c21 (centres undefined)	5HT1E antag 34, 5-HT1A blocker 53
CCCCCCc1cc2cc(C(=O)NC)c(=N)oc2cc1O	5HT1a ag 33 (no result: 5-HT1A blocker)
COc1ccccc1N1CCN(C/C=C/c2ccc(N(C)C)cc2)CC1	HTR1E agonist 9.7, 5-HT1A blocker 78.7
CSC1=C(C#N)C(c2ccc(Cl)cc2)C2=C(CC(C)(C)CC2=O)N1 (centres undefined)	none
Cc1noc(C)c1COC(=O)COc1ccc2c(C)cc(=O)oc2c1	none
Cc1ccc(C)c(N2CCN(C(c3ccncc3)c3nnnn3Cc3ccccc3)CC2)c1 (centres undefined)	HTR1E agonist 36.5
N=c1n(CCN2CCOCC2)c2ccccc2n1CC(O)COc1ccccc1 (centres undefined)	none
COc1cc(Br)c(CC(=O)O)cc1OC	none
CC(C)(C)c1csc(NC(=O)c2ccc(Cl)s2)n1	none
COc1cc(-c2nc(-c3cccc(C)c3)no2)cc(OC)c1OC	none
COc1ccc(C(C(=O)OC(C)CN(C)C)c2ccccc2)cc1 (centres undefined)	none
CNC(=O)CSc1nnc(COc2ccc(Cl)cc2)n1CCOC	none
O=C(Oc1ccc2[nH]cc(CCN3C(=O)c4ccccc4C3=O)c2c1)c1ccco1	HTR1E agonist 38.3
Cc1ccc(Cl)cc1N1CCN(C(=O)C2CCN(c3nnc(-n4cccc4)s3)CC2)CC1	S1P1 ag pot 87
CCOC(=O)c1oc2ccccc2c1NC(=O)COc1cccc(OC)c1	none
Cc1ccc(S(=O)(=O)Nc2cc(NC(=O)CN3CCOCC3)ccc2Cl)cc1	none
O=C(NCCCN1CCN(c2ccc(F)cc2)CC1)c1cccc(N2CCCC2=O)c1	5-HT1A blocker 71
Cc1ccc(-c2cc(C(=O)O)n[nH]2)o1	none
CC(C)N1C(=O)CCC1C(=O)N1CCC(Cc2ccccc2)CC1 (centres undefined)	none
CCSc1ccccc1C(=O)Nc1cc(C)on1	HTR1E agonist 14.2 (no result: S1P1 ag pot)
O=c1c2ccccc2nc2n1CC/C2=C/N1CCN(c2cccc(C(F)(F)F)c2)CC1	HTR1E agonist 39
Oc1c(C(c2ccc(F)cc2)N2CCc3ccccc3C2)sc2ncnn12 (centres undefined)	none
CCCS(=O)(=O)c1nnnn1-c1cccc(OC)c1	S1P1 ag pot 116, 5HT1E antag 106, 5-HT1A blocker 109
CCOC(=O)c1cc(CC)sc1N	none
CCc1nnc(NC(=O)c2ccc(S(=O)(=O)NCC(C)C)cc2)s1	none
Cc1ccc(S(=O)(=O)N2CCCSCC2)cc1	5HT1a ag 49
COc1cccc(C2=CC(c3cccc(OC)c3OC)n3nnnc3N2)c1 (centres undefined)	none
COc1ccccc1-c1noc(-c2ccccc2)n1	none
O=C(CSc1nnc(Cc2cccs2)n1Cc1ccco1)Nc1cccc(Cl)c1	none
CCOc1cc(-c2nc(-c3ccncc3)no2)cc(OCC)c1OCC	none
CCOC(=O)c1c(C)[nH]c(C(=O)COC(=O)c2cnc(C)cn2)c1C	none
O=C1CSC(c2ccccc2F)N1CCN1CCCCC1 (centres undefined)	none
O=S(=O)(c1ccc2oc(-c3ccncc3)nc2c1)c1ccc2oc(-c3ccncc3)nc2c1	5HT1a ag 26.8
